# High-throughput results as filed in PubChem BioAssay.
# Sampled rows, rich in hits. Any-hit rate of the full collection: about 1.5%.
# NR2E3 ag-1: agonists of human NR2E3 nuclear receptor. CHO-S Gal4-NCOR/VP16-NR2E3 two-hybrid, luciferase. 360,000 compounds, 0.35% hits. AID 602229. inhibition of corepressor binding, % at 3.98 µM. Q9Y5X4;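 active = inhibition above the mean of all tested compounds plus 3 SD, cut at about 70% in these data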;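 also: 0% = DMSO with NR2E3 transfected cells and 100% = cells lacking NR2E3 construct; higher means lower luciferase signal from less NR2E3 corepressor binding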
# Target sequence (Q9Y5X4 whole entry, looked up, the tested form may be a part): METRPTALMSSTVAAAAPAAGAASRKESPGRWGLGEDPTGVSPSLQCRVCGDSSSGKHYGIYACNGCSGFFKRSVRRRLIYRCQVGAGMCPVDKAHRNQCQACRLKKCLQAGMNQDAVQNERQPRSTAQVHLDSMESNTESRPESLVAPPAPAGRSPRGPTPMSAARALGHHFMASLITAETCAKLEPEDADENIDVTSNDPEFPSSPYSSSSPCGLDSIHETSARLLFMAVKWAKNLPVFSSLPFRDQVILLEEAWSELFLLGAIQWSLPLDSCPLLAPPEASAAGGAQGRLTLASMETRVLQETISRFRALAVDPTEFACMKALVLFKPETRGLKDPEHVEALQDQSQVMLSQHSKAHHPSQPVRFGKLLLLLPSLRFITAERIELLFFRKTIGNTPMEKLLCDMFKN
# PG9 binder: small molecules binding HIV-1 gp120 antibody PG9. TR-FRET gp120-PG9 antibody binding. inhibition, % at 6.7 µM. 360,000 compounds, 0.43% hits. AID 624416; in the data active = inhibition above about 8.5%
# NR2E3 ag-2: NR2E3 (human) agonism; Q9Y5X4; GST-NR2E3/biotin-RetCOR TR-FRET, 1536-well; inhibition of corepressor binding, % at 4.78 µM; 320,000 compounds, 0.12% hits; AID 2300;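 active = percent inhibition above the cutoff of mean plus 3 SD of all tested compounds, set per screening campaign, cut at about 20% in these data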;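 also: 0% = DMSO wells and 100% = biotin wells as full block of FRET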
#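 Format: 1536-well format; test system: GST-NR2E3 and biotin-RetCOR proteins; read-out basis: percent inhibition of TR-FRET ratio; timing: 5 h incubation at 4 °C; detection: time-resolved FRET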
# Rev-erbA mod: modulators of human Rev-erb alpha DNA binding. P20393. Rev-erbα–FITC-DNA binding, fluorescence polarization, 90 min. activity, % at 10 µM. 370,000 compounds, 0.79% hits. AID 1259318;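 active = activity above about 14%, limit read from the data; passing the limit was not always enough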;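 also: 0% = DMSO wells with 35 nM protein and 100% = DMSO wells with 750 nM protein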
# PG9 binder conf: confirmation of small molecules binding HIV-1 gp120 antibody PG9; inhibition, % at 6.7 µM; shares compounds with PG9 binder; TR-FRET PG9 antibody binding, biochemical; 1,500 compounds, 90% hits; in the data active = inhibition above about 9%
# PGV04 counter: counter-screen for PG9 binders: binding control antibody PGV04; 1,500 compounds, 95% hits; inhibition, % at 6.7 µM; TR-FRET PGV04 antibody-gp120 binding, biochemical; AID 651604; shares compounds with PG9 binder; in the data active = inhibition above about 9.5%
# PG9 binder DR: small molecules binding HIV-1 gp120 antibody PG9 | shares compounds with PG9 binder | IC50, µM | 95 tested, under 10 active | AID 651848 | TR-FRET PG9 antibody-gp120 binding inhibition; in the data active = IC50 below about 10 µM
# PGV04 binding DR: PGV04 binding, dose response counter-screen; shares compounds with PG9 binder; TR-FRET binding to control antibody PGV04; IC50, µM; 95 compounds, 20% hits; AID 651937
# PG126 DR counter: counter-screen for PG9 binders: binding to control antibody PG126 | shares compounds with PG9 binder | TR-FRET binding to antibody PG126, counterscreen | IC50, µM | 95 compounds, 20% hits | AID 651939
# Numbers without * were called inactive; i = inactive; nt = no result given. Rule as the data show it, unless noted: active = IC50 below about 9 µM; inactive = the rest.
SMILES,NR2E3 ag-1,PG9 binder,NR2E3 ag-2,Rev-erbA mod,PG9 binder conf,PGV04 counter,others
COc1cccc(N2C(=NC(=O)c3ccccc3)SC3CS(=O)(=O)CC32)c1 (stereo not given),-27,11*,3,9,10*,14*,
CN(C)c1ccc(C(=O)OCC(=O)NCCNC(=O)COC(=O)c2ccc(N(C)C)cc2)cc1,-7,-4,-2,6,nt,nt,
Cc1ccccc1NC(=O)C1CCN(c2cc(-c3ccccc3)nc3ncnn23)CC1,2,8.8*,-1,7,17*,27*,
COc1ccccc1NC(=O)c1ccc2nsnc2c1,-51,-3,1,4,nt,nt,
Cc1ccc(S(=O)(=O)N2CCOCC2)cc1NC(=O)c1cc(-c2ccccn2)nc2ccccc12,-16,-1,3,-6,nt,nt,
CN(Cc1ccccc1)C(=O)OCc1cn(Cc2cc(F)ccc2F)nn1,nt,nt,nt,2,nt,nt,
CNc1nc2c(c(=O)n(C)c(=O)n2C)n1CCCc1ccccc1,-4,1,1,-4,nt,nt,
CCOc1ccc(-n2c(SCc3nc4ccccc4[nH]3)nnc2-c2cccc(Cl)c2)cc1,nt,nt,nt,-2,nt,nt,
O=C(COC(=O)c1cc([N+](=O)[O-])ccc1N1CCOCC1)Nc1ccc(Cl)cc1,-25,1,2,-1,nt,nt,
COc1cccc2cc(C(=O)C3=C(O)C(=O)N(CCN4CCOCC4)C3c3ccc(C)o3)oc12 (stereo not given),-20,2,5,-2,nt,nt,
CCSc1nc(-c2ccccc2)c(C#N)c(=O)[nH]1,-17,9.5*,14,-2,15*,21*,
Cc1cc(Cl)ccc1OC(C)c1nnc(N)s1 (stereo not given),8,10*,3,-1,7,9,
C=CCNC(=O)Cc1c(OC)ccc2cc(Br)ccc12,23,8,6,5,nt,nt,
CCOC(=O)c1sc(=S)[nH]c1C,-7,19*,nt,1,11*,9,PG9 binder DR=i;PGV04 binding DR=i;PG126 DR counter=i
O=C(Cn1c2ccccc2c(=O)c2cc([N+](=O)[O-])ccc21)Nc1ccccc1Cl,-49,12*,-3,9,16*,18*,
COc1cc(NC(=O)c2cc3ccccc3o2)c(OC)cc1Cl,-28,20*,0,16,18*,34*,
CCCN1C(=O)/C(=C/c2c(NCCCOCC)nc3c(C)cccn3c2=O)SC1=S,-1,0,nt,-3,nt,nt,
CCOC(=O)N1CCN(C(=O)C[C@H]2C[C@@]3(C(=O)OC)C(=C[C@H](COCc4ccccc4)O[C@@H]3C)N(Cc3ccccc3)C2=O)CC1,nt,nt,nt,8,nt,nt,
CC(=O)C(C(C)=O)c1c(Cl)c(O)c(O)c2c(C(=O)c3ccccc3)coc12,-36,12*,3,2,18*,20*,
O=C1CC(c2ccc(F)cc2)Cc2nc(NCc3ccco3)ncc21 (stereo not given),-6,9.4*,3,6,18*,23*,
COCCCNC(=O)c1oc(=O)c2ccccc2c1-c1ccc(C)cc1,nt,nt,nt,-7,nt,nt,
CCOC(=O)c1c(C)[nH]sc1=S,-25,17*,nt,5,9.3*,8,PG9 binder DR=>67;PGV04 binding DR=i;PG126 DR counter=i
COC(=O)[C@]12C[C@H](CC(=O)NCc3ccccc3)C(=O)N(Cc3ccco3)C1=C[C@H](C1CCCC1)O[C@@H]2C,nt,nt,nt,-1,nt,nt,
CCc1cccc(CC)c1NC(=O)C1SC(=Nc2ccccc2C)C(c2nc3ccccc3s2)=C1N (stereo not given),-68,9.2*,4,-1,9.5*,13*,
NS(=O)(=O)c1c(Sc2ccccc2C(=O)O)ccc2ccccc12,-106,15*,18,-3,15*,20*,
SMILES,NR2E3 ag-1,PG9 binder,NR2E3 ag-2,Rev-erbA mod,PG9 binder conf,PGV04 counter,others
COC(=O)c1cc(-c2ccc(OC)c(OC)c2)c2c(=O)[nH]c(=O)n(C)c2n1,10,21*,4,7,21*,29*,
O=Cc1cn(-c2ccccc2)nc1-c1ccc2c(c1)OCCO2,-88,-1,3,1,nt,nt,
CCSc1nc2ccc(OC)cc2cc1C#N,-1,0,-2,13,nt,nt,
Cc1ccc(-c2nc3ccc(Br)cn3c2Cc2cccc(F)c2)cc1,-87,2,nt,2,nt,nt,
CCn1c2ccccc2c2cc(NC(=O)c3cc4c(C)nn(-c5ccccc5)c4s3)ccc21,nt,nt,nt,4,nt,nt,
O=C(NC1CCCCN(Cc2cccc(C(F)(F)F)c2)C1=O)C1C2CC3CC(C2)CC1C3 (stereo not given),nt,nt,nt,17,nt,nt,
CCOc1ccc(NC(=O)Nc2nc3ccc(S(C)(=O)=O)cc3s2)cc1,-7,14*,nt,10,19*,22*,
COc1cccc(NC(=O)c2cnc(SCC(=O)NCc3ccc4c(c3)OCO4)n(C)c2=O)c1,-10,26*,0,7,30*,43*,
Cc1ccc(-c2nc3ccccc3s2)cc1NC(=S)NC(=O)c1ccccc1,-118,0,0,-1,nt,nt,
CCOC(=O)c1c(C)[nH]c(C(=O)COC(=O)c2ccc(F)c(S(=O)(=O)N3CCOCC3)c2)c1C,-9,17*,0,16,29*,40*,
C[C@H](CCC(=O)O)[C@H]1CCC2C3C(CC[C@@]21C)[C@@]1(C)CC[C@@H](O)C[C@H]1C[C@@H]3O (stereo not given in full),nt,nt,nt,-3,nt,nt,
O=c1c2ccccc2n(Cc2ccno2)n1[C@@H](Cc1ccccc1)Cn1cc(-c2ccc(-c3ccccc3)cc2)nn1,nt,nt,nt,-2,nt,nt,
Cc1ccc(CNC(=O)CSc2nc(C)cc(C)c2C#N)cc1,-22,58*,3,14,39*,45*,
O=C(NCc1cccnc1)c1cnc2sccn2c1=O,13,2,2,-10,nt,nt,
CSc1ncccc1C(=O)OCc1ccc(C#N)cc1,6,9.8*,5,2,15*,20*,
O=C(O)Cn1c2c(c3ccccc31)CSc1ccc(Cl)cc1-2,-29,17*,8,9,10*,14*,
O=C1C(=O)N(Cc2cccnc2)C(c2ccc(Br)cc2)/C1=C(\O)c1ccc2c(c1)OCCO2 (stereo not given),-34,21*,15,-1,31*,37*,
CC(C)(C)C(=O)OC12CCCN(C1)/C(=C/c1ccc(Cl)cc1)C2 (stereo not given),nt,nt,nt,1,nt,nt,
CO/N=C(\C(=O)N[C@@H]1C(=O)N2C(C(=O)OCOC(=O)C(C)(C)C)=C(C)CS[C@H]12)c1csc(N)n1,nt,nt,nt,5,nt,nt,
O=c1[nH]c(SCc2nc3ccccc3n2Cc2ccccc2)nc2ccccc12,-4,13*,0,3,24*,30*,
O=C1c2[nH]nc(-c3ccccc3O)c2C(c2cccc(Cl)c2)N1CC1CCCO1 (stereo not given),26,8.6*,2,0,25*,19*,PG9 binder DR=>67;PGV04 binding DR=>67;PG126 DR counter=>67
COc1ccc(/C(O)=C2/C(=O)C(=O)N(CCCN(C)C)C2c2cccc(Cl)c2)cc1OC (stereo not given),-23,47*,0,-3,17*,22*,
